The source of these data is ChEMBL document CHEMBL1153726, “Synthesis and anticancer activity of sclerophytin-inspired hydroisobenzofurans” (Bioorg Med Chem Lett, 2009).

This test is described as follows: Antitumor activity against human KB3 cells after 96 hrs by MTT assay. It is filed as functional, cell-based. As to conditions: KB3, 96 h. The method in brief: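 Human KB-3 carcinoma cells exposed to increasing compound concentrations; viability read by MTT colorimetric assay after 96 h. Values are means of triplicate assays, expressed relative to untreated controls.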
A general note: Tetrazolium assays rely on reduction of a dye to a coloured formazan, in cell work by metabolically active cells.

Regarding `C=C(C)[C@H]1CC=C(C)[C@H]2[C@@H]1[C@H](c1ccccc1Br)O[C@@H]2C(=O)OCC`, the IC50 is above 100 µM.

Molecule `C=C(C)[C@H]1CC=C(C)[C@@]2(O)[C@@H]1[C@H](c1cccc3ccccc13)O[C@@H]2C(=O)OC` came in with an IC50 of 10 µM.

As for `C=C(C)[C@H]1CC=C(C)C2=CO[C@@H](c3ccccc3Br)[C@@H]21`, the IC50 came to 4 µM.

With `C=C(C)[C@H]1CC(=O)C(C)=C2[C@@H](C(=O)OCC)O[C@@H](c3ccccc3Br)[C@@H]21`, the half-maximal inhibitory concentration (IC50) came to 70 µM.

Broadly, the IC50 is the concentration that inhibits the measured activity by half. A higher IC50 goes with weaker potency.
